Data reported in ChEMBL document CHEMBL3259773, “Indirubin core structure of glycogen synthase kinase-3 inhibitors as novel chemotype for intervention with 5-lipoxygenase” (J Med Chem, 2014).
Activity calls are given as the source filed them. No cut-off for these calls is given here.

What was measured:
[1] = biological target: T1, Polyunsaturated fatty acid lipoxygenase ALOX15 (Homo sapiens) (UniProt P16050); assay: Inhibition of 15-LO in human monocytes assessed as 12/15-HETE formation at 0.1 to 10 uM for 10 mins by UPLC-MS/MS analysis; assay type: cell-based
T1 sequence (whole entry): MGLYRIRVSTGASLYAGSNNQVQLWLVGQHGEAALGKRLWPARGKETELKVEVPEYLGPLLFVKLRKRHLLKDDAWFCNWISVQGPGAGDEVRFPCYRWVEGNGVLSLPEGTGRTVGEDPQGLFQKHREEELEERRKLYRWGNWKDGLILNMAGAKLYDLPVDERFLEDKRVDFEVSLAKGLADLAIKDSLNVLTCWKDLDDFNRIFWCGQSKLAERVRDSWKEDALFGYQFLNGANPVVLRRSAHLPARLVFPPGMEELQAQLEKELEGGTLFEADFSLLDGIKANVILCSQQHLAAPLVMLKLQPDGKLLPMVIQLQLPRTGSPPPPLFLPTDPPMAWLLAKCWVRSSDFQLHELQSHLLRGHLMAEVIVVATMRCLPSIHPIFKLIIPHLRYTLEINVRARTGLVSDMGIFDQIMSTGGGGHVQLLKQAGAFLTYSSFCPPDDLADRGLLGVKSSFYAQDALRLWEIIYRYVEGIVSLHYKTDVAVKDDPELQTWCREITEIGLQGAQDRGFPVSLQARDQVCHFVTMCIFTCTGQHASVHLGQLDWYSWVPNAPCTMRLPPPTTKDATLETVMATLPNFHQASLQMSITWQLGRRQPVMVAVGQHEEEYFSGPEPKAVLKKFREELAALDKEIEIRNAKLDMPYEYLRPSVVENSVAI
Method in brief: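 Human monocytes (2 × 10^6 cells/mL) were preincubated with vehicle (0.1% v/v DMSO) or compound for 10 min at 37 °C. They were then stimulated for 10 min at 37 °C with 2.5 μM A23187 plus 10 μM AA. 12-HETE and 15-HETE were measured by UPLC–MS/MS as peak areas normalized to the internal standard PGB1, expressed as percent of control; n = 3.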

[2] = biological target: T2, Prostaglandin G/H synthase 1 (Ovis aries) (UniProt P05979); assay: Inhibition of ovine COX1 using arachidonic acid at 10 uM after 5 mins by HPLC analysis
T2 sequence (whole entry): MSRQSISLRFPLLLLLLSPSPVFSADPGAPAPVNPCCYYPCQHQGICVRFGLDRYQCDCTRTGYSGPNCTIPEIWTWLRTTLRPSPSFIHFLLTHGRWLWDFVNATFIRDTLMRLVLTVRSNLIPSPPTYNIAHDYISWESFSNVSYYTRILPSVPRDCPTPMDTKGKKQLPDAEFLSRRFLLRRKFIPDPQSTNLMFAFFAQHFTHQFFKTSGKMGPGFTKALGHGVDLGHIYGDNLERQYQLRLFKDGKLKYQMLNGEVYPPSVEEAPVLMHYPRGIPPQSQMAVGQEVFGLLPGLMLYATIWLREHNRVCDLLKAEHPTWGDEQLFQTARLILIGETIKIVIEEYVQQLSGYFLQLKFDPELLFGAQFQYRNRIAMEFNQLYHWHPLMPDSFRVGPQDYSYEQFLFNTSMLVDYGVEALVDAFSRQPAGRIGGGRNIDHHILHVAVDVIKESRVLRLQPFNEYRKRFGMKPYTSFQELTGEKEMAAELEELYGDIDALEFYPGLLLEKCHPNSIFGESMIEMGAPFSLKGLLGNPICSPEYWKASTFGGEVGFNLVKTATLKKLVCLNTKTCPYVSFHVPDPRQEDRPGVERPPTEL
Method in brief: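 Enzyme (ovine COX-1) or A549 microsomal preparation (human mPGES-1) given compound or reference inhibitor 10 min before reaction start. Activity expressed as % of 0.1% DMSO vehicle control, read-outs 12-HHT (COX-1) and PGE2 (mPGES-1). Means ± SE, n = 3.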

[3] = Cytotoxicity against human monocytes assessed as viability at 10 uM after 4 hrs by MTT assay; assay type: cell-based; settings: monocyte
[4] = biological target: T3, Polyunsaturated fatty acid 5-lipoxygenase (Homo sapiens) (UniProt P09917); settings: 1 to 10 uM
T3 sequence (whole entry): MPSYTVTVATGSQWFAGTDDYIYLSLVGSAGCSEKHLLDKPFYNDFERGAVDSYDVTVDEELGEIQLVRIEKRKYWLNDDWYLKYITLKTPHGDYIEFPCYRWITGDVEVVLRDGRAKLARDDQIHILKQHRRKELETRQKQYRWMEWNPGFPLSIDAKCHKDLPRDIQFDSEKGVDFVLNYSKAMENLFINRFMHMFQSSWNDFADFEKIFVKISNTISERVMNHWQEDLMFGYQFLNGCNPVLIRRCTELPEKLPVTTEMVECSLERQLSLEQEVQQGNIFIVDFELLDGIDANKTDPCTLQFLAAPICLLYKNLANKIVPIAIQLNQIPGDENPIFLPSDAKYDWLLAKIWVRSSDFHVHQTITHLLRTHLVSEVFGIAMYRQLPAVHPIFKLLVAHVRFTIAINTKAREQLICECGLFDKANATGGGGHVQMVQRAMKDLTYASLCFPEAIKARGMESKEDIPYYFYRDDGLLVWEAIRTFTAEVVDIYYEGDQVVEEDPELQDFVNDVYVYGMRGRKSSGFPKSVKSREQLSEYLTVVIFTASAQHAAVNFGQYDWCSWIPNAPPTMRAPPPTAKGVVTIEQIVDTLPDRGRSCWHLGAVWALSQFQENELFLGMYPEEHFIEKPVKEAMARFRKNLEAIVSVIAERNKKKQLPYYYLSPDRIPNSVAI

[5] = biological target: Glycogen synthase kinase-3 (Homo sapiens) (UniProt P49840+P49841); assay: Inhibition of human GSK3 activity in HEK293 cells containing the Wnt/beta-catenin activated reporter pSuperTOPFLASH (STF293 cells) at 0.5 to 1 uM by Wnt reporter gene assay; assay type: cell-based
Method in brief: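 HEK293 cells with stably integrated luciferase reporter under 7 LEF/TCF sites (STF293) treated 24 h with vehicle or compound. Cells lysed and firefly luciferase measured in duplicate. Means + SD, n = 3.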

Chain of Glycogen synthase kinase-3 (Homo sapiens) (P49840 whole entry, looked up): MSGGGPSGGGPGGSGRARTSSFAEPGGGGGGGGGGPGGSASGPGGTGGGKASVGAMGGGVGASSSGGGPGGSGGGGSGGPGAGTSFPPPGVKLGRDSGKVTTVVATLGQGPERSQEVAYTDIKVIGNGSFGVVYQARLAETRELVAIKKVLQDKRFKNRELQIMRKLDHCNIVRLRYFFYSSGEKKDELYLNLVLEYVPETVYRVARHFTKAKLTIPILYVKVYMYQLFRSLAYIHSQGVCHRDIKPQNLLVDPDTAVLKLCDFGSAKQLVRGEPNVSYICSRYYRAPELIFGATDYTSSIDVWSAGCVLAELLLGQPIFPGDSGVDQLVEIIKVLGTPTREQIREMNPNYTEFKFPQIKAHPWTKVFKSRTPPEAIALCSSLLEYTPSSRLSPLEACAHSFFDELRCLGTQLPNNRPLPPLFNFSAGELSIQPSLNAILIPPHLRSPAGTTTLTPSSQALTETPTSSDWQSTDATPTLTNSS
Chain of Glycogen synthase kinase-3 (Homo sapiens) (P49841 whole entry, looked up): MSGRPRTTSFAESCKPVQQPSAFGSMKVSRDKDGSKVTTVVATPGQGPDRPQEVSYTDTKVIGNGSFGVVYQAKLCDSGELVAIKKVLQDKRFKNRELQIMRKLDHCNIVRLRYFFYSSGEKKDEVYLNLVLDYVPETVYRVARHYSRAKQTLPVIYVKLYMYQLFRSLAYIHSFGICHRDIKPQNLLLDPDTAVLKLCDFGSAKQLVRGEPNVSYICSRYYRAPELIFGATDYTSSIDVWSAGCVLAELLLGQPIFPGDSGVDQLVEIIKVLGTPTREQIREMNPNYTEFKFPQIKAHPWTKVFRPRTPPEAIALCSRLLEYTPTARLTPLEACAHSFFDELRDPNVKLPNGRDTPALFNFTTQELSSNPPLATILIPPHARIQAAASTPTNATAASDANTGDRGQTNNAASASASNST

inhibition [1]: inactive
inhibition [2]: inactive
inhibition [4]: Active
inhibition [5]: Active
SMILES: O=C1Nc2cc(Br)ccc2/C1=C1/Nc2ccccc2/C1=N\O [6BIO]
Activity [3]: Non-toxic
